These results are taken from ChEMBL document CHEMBL2321763, “The role of the acidity of N-heteroaryl sulfonamides as inhibitors of bcl-2 family protein-protein interactions” (ACS Med Chem Lett, 2013).

≈ marks a conversion by molar mass, not a printed value. Where only a bound is given, the exact number is not on record here.

Tested on in the first data set: not listed separately
The experiment in a line: Oral bioavailability in Sprague-Dawley rat at 10 mg/kg. As to conditions: in vivo. Format: ADME, organism-based. The essentials:
(§1)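 Rats got a single 1 mg/kg iv dose for plasma clearance, AUC and Vdss, and a 10 mg/kg po dose for oral bioavailability (%F). The vehicle was a solution of either 10% PG, 5% cremophor EL and 85% citrate buffer, or 10% PG, Solutol and 40% water for injection.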
The molecule `CN(C)CC[C@H](CSc1ccccc1)Nc1ccc(S(=O)(=O)Nc2ncnc3c2CCN(C2CCN(Cc4ccccc4-c4ccc(Cl)cc4)CC2)C3)cc1S(=O)(=O)C(F)(F)F` displayed a bioavailability of under 5%.

Another data set concerns Rattus norvegicus. As to the kind of experiment: AUC in Sprague-Dawley rat at 1 mg/kg, iv. Format: ADME, organism-based, Plasma. Further details: dose 1 mg/kg, route intravenous. As to conditions: in vivo. The method in brief:
as §1
`CN(C)CC[C@H](CSc1ccccc1)Nc1ccc(S(=O)(=O)NC2=NS(=O)(=O)c3cc(N4CCN(Cc5ccccc5-c5ccc(Cl)cc5)CC4)ccc32)cc1[N+](=O)[O-]`: the AUC is 761 nmol/h.

The molecule `CC(c1ccccc1-c1ccc(Cl)cc1)N1CCC(N2CCc3c(ncnc3NS(=O)(=O)c3ccc(N[C@H](CCN(C)C)CSc4ccccc4)c(S(=O)(=O)C(F)(F)F)c3)C2)CC1` (stereo partly specified) showed an AUC of 0.19 µM·h.

Take `CN(C)CC[C@H](CSc1ccccc1)Nc1ccc(S(=O)(=O)Nc2ncnc3c2CCN(C2CCN(Cc4ccccc4-c4ccc(Cl)cc4)CC2)C3)cc1S(=O)(=O)C(F)(F)F`: the AUC was determined as 0.232 µM·h.

Tested on in the next data set: not listed separately
As to the kind of experiment: Volume of distribution at steady state in Sprague-Dawley rat at 1 mg/kg, iv and 10 mg/kg, po. The format is ADME, organism-based. As to conditions: in vivo, read-out: Vdss. The essentials: as §1
As to `CN(C)CC[C@H](CSc1ccccc1)Nc1ccc(S(=O)(=O)NC2=NS(=O)(=O)c3cc(N4CCN(Cc5ccccc5-c5ccc(Cl)cc5)CC4)ccc32)cc1[N+](=O)[O-]`, the Vd is 0.09 L/kg.

As for `CC(c1ccccc1-c1ccc(Cl)cc1)N1CCC(N2CCc3c(ncnc3NS(=O)(=O)c3ccc(N[C@H](CCN(C)C)CSc4ccccc4)c(S(=O)(=O)C(F)(F)F)c3)C2)CC1` (stereo partly specified), the Vd amounted to 5.28 L/kg.

Consider `CN(C)CC[C@H](CSc1ccccc1)Nc1ccc(S(=O)(=O)Nc2ncnc3c2CCN(C2CCN(Cc4ccccc4-c4ccc(Cl)cc4)CC2)C3)cc1S(=O)(=O)C(F)(F)F`, for which the Vd was determined as 8.6 L/kg.

Tested on in a further data set: not listed separately
The experiment in a line: Clearance in Sprague-Dawley rat plasma at 1 mg/kg, iv. Format: ADME, organism-based. Further details: dose 1 mg/kg, route intravenous.
Details: not given
The method in brief: as §1
In turn, `CN(C)CC[C@H](CSc1ccccc1)Nc1ccc(S(=O)(=O)NC2=NS(=O)(=O)c3cc(N4CCN(Cc5ccccc5-c5ccc(Cl)cc5)CC4)ccc32)cc1[N+](=O)[O-]` gave a clearance of 25 mL/min/kg.

Take `CC(c1ccccc1-c1ccc(Cl)cc1)N1CCC(N2CCc3c(ncnc3NS(=O)(=O)c3ccc(N[C@H](CCN(C)C)CSc4ccccc4)c(S(=O)(=O)C(F)(F)F)c3)C2)CC1` (stereo partly specified): the clearance is 89 mL/min/kg. Compared with the last molecule, the clearance is about 3.6-fold higher.

Consider `CN(C)CC[C@H](CSc1ccccc1)Nc1ccc(S(=O)(=O)Nc2ncnc3c2CCN(C2CCN(Cc4ccccc4-c4ccc(Cl)cc4)CC2)C3)cc1S(=O)(=O)C(F)(F)F`, for which the clearance was 68 mL/min/kg.

Tested on in another data set: not listed separately
The experiment in a line: Ratio of compound solubility to ABT-737 solubility in fasted state simulated intestinal fluid. As to conditions: simulated gi fluid. The format is physicochemical.
As for `CN(C)CC[C@H](CSc1ccccc1)Nc1ccc(S(=O)(=O)Nc2nnc3cc(N4CCN(Cc5ccccc5-c5ccc(Cl)cc5)CC4)cnn23)cc1[N+](=O)[O-]`, the Ratio is 4.

In another data set the test system is Toledo. The experiment in a line: Induction of apoptosis in human Toledo cells. Format: functional. As to conditions: read-out: LD50 (the source's name).
As to `CN(C)CC[C@H](CSc1ccccc1)Nc1ccc(S(=O)(=O)Nc2nnc3cc(N4CCN(Cc5ccccc5-c5ccc(Cl)cc5)CC4)cnn23)cc1[N+](=O)[O-]`, the CC50 amounted to 4800 nM.

As to `O=S(=O)(Nc1nnc2n1CCN(C1CCN(Cc3ccccc3-c3ccc(Cl)cc3)CC1)C2)c1ccc(N[C@H](CCN2CCOCC2)CSc2ccccc2)c(S(=O)(=O)C(F)(F)F)c1`, the CC50 came to 15900 nM.

Take `O=S(=O)(Nc1ncnc2c1CN(C1CCN(Cc3ccccc3-c3ccc(Cl)cc3)CC1)C2)c1ccc(N[C@H](CCN2CCOCC2)CSc2ccccc2)c(S(=O)(=O)C(F)(F)F)c1`: the CC50 is 107000 nM.

Regarding `CN(C)CC[C@H](CSc1ccccc1)Nc1ccc(S(=O)(=O)Nc2nn(C)c3nc(N4CCN(Cc5ccccc5-c5ccc(Cl)cc5)CC4)ncc23)cc1[N+](=O)[O-]`, the CC50 is over 30000 nM.

Turning to `CN(C)CC[C@H](CSc1ccccc1)Nc1ccc(S(=O)(=O)NC2=NS(=O)(=O)c3cc(N4CCN(Cc5ccccc5-c5ccc(Cl)cc5)CC4)ccc32)cc1[N+](=O)[O-]`, the CC50 is over 30000 nM.

For the molecule `CC(c1ccccc1-c1ccc(Cl)cc1)N1CCC(N2CCc3c(ncnc3NS(=O)(=O)c3ccc(N[C@H](CCN(C)C)CSc4ccccc4)c(S(=O)(=O)C(F)(F)F)c3)C2)CC1` (stereo partly specified), the CC50 turned out to be 113 nM.

On to `CN(C)CC[C@H](CSc1ccccc1)Nc1ccc(S(=O)(=O)Nc2ncnc3c2CCN(C2CCN(Cc4ccccc4-c4ccc(Cl)cc4)CC2)C3)cc1S(=O)(=O)C(F)(F)F`, for which the CC50 came to 298 nM.

Tested on in the next data set: not listed separately
The experiment in a line: Solubility of compound in fasted state simulated intestinal fluid.
Details: not given
On to `CN(C)CC[C@H](CSc1ccccc1)Nc1ccc(S(=O)(=O)Nc2nnc3cc(N4CCN(Cc5ccccc5-c5ccc(Cl)cc5)CC4)cnn23)cc1[N+](=O)[O-]`, for which the concentration in solution (solubility) came to 31 µM (≈ 25.7 µg/mL).

Take `O=S(=O)(Nc1nnc2n1CCN(C1CCN(Cc3ccccc3-c3ccc(Cl)cc3)CC1)C2)c1ccc(N[C@H](CCN2CCOCC2)CSc2ccccc2)c(S(=O)(=O)C(F)(F)F)c1`: the solubility is 9 µM (≈ 8.64 µg/mL).

`O=S(=O)(Nc1ncnc2c1CN(C1CCN(Cc3ccccc3-c3ccc(Cl)cc3)CC1)C2)c1ccc(N[C@H](CCN2CCOCC2)CSc2ccccc2)c(S(=O)(=O)C(F)(F)F)c1` had a solubility of 70 µM (≈ 67 µg/mL).

For `CN(C)CC[C@H](CSc1ccccc1)Nc1ccc(S(=O)(=O)NC2=NS(=O)(=O)c3cc(N4CCN(Cc5ccccc5-c5ccc(Cl)cc5)CC4)ccc32)cc1[N+](=O)[O-]`, the solubility is under 5 µM.

In the case of `CC(c1ccccc1-c1ccc(Cl)cc1)N1CCC(N2CCc3c(ncnc3NS(=O)(=O)c3ccc(N[C@H](CCN(C)C)CSc4ccccc4)c(S(=O)(=O)C(F)(F)F)c3)C2)CC1` (stereo partly specified), the solubility is 31 µM (≈ 29.2 µg/mL).

`CN(C)CC[C@H](CSc1ccccc1)Nc1ccc(S(=O)(=O)Nc2ncnc3c2CCN(C2CCN(Cc4ccccc4-c4ccc(Cl)cc4)CC2)C3)cc1S(=O)(=O)C(F)(F)F` returned a solubility of 64 µM (≈ 59.4 µg/mL). Against the preceding molecule, the solubility is about 2.1-fold higher.

The target of a further data set is Bcl-2-like protein 1 (Homo sapiens, UniProt Q07817). The experiment in a line: Inhibition of Bcl-xL/BAK (unknown origin) interaction.
Chain of Bcl-2-like protein 1 (Q07817 whole entry): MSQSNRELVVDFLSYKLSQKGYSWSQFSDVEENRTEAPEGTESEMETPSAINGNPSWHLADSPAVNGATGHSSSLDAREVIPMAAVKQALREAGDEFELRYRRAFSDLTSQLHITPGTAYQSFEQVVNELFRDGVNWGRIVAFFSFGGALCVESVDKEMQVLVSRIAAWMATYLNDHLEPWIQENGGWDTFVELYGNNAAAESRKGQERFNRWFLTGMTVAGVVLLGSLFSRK
Details: not given
For the molecule `CC(c1ccccc1-c1ccc(Cl)cc1)N1CCC(N2CCc3c(ncnc3NS(=O)(=O)c3ccc(N[C@H](CCN(C)C)CSc4ccccc4)c(S(=O)(=O)C(F)(F)F)c3)C2)CC1` (stereo partly specified), half-maximal inhibition (IC50) was put at 115 nM.

Regarding `CN(C)CC[C@H](CSc1ccccc1)Nc1ccc(S(=O)(=O)Nc2ncnc3c2CCN(C2CCN(Cc4ccccc4-c4ccc(Cl)cc4)CC2)C3)cc1S(=O)(=O)C(F)(F)F`, it took 24 nM to reach half-maximal inhibition (IC50).

Another data set deals with T1, Apoptosis regulator Bcl-2 (Homo sapiens, UniProt P10415). As to the kind of experiment: Inhibition of Bcl-2/biotinylated BAK (unknown origin) interaction incubated for 1 hr by surface plasmon resonance analysis.
T1 sequence (P10415 whole entry): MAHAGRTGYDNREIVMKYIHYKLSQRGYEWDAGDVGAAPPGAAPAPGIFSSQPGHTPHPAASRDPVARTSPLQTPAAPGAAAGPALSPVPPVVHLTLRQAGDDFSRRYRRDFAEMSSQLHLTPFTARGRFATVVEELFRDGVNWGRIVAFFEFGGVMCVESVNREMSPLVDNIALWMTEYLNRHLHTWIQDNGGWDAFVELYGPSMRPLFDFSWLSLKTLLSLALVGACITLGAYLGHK
Details: not given
`CN(C)CC[C@H](CSc1ccccc1)Nc1ccc(S(=O)(=O)Nc2nnc3cc(N4CCN(Cc5ccccc5-c5ccc(Cl)cc5)CC4)cnn23)cc1[N+](=O)[O-]` came in with an IC50 of 25 nM.

For the molecule `O=S(=O)(Nc1nnc2n1CCN(C1CCN(Cc3ccccc3-c3ccc(Cl)cc3)CC1)C2)c1ccc(N[C@H](CCN2CCOCC2)CSc2ccccc2)c(S(=O)(=O)C(F)(F)F)c1`, it took 317 nM to reach half-maximal inhibition (IC50).

`O=S(=O)(Nc1ncnc2c1CN(C1CCN(Cc3ccccc3-c3ccc(Cl)cc3)CC1)C2)c1ccc(N[C@H](CCN2CCOCC2)CSc2ccccc2)c(S(=O)(=O)C(F)(F)F)c1` gave an IC50 of 740 nM.

In the case of `CN(C)CC[C@H](CSc1ccccc1)Nc1ccc(S(=O)(=O)Nc2nn(C)c3nc(N4CCN(Cc5ccccc5-c5ccc(Cl)cc5)CC4)ncc23)cc1[N+](=O)[O-]`, inhibition was half-maximal at 8500 nM (IC50). Compared with the last molecule, the IC50 is about 11-fold higher.

For `CN(C)CC[C@H](CSc1ccccc1)Nc1ccc(S(=O)(=O)NC2=NS(=O)(=O)c3cc(N4CCN(Cc5ccccc5-c5ccc(Cl)cc5)CC4)ccc32)cc1[N+](=O)[O-]`, the IC50 amounted to 17 nM.

Consider `CN(C)CC[C@H](CSc1ccccc1)Nc1ccc(S(=O)(=O)Nc2ncnc3c2CCN(C2CCN(Cc4ccccc4-c4ccc(Cl)cc4)CC2)C3)cc1S(=O)(=O)C(F)(F)F`, for which the concentration for half-maximal inhibition (IC50) turned out to be 19 nM.

The target in a further data set is T1, Apoptosis regulator Bcl-2. The experiment in a line: Binding affinity to Bcl-2 (unknown origin) by surface plasmon resonance analysis.
Details: not given
`CN(C)CC[C@H](CSc1ccccc1)Nc1ccc(S(=O)(=O)Nc2nnc3cc(N4CCN(Cc5ccccc5-c5ccc(Cl)cc5)CC4)cnn23)cc1[N+](=O)[O-]`: binding was characterised by a dissociation constant (Kd) of 8 nM.

`CN(C)CC[C@H](CSc1ccccc1)Nc1ccc(S(=O)(=O)NC2=NS(=O)(=O)c3cc(N4CCN(Cc5ccccc5-c5ccc(Cl)cc5)CC4)ccc32)cc1[N+](=O)[O-]` had a Kd of 14 nM.

On to `CC(c1ccccc1-c1ccc(Cl)cc1)N1CCC(N2CCc3c(ncnc3NS(=O)(=O)c3ccc(N[C@H](CCN(C)C)CSc4ccccc4)c(S(=O)(=O)C(F)(F)F)c3)C2)CC1` (stereo partly specified), for which the Kd stood at 2 nM.

`CN(C)CC[C@H](CSc1ccccc1)Nc1ccc(S(=O)(=O)Nc2ncnc3c2CCN(C2CCN(Cc4ccccc4-c4ccc(Cl)cc4)CC2)C3)cc1S(=O)(=O)C(F)(F)F` had a Kd of 7 nM.

The term bioavailability denotes the share of a dose that reaches the circulation, judged against a reference dose that is usually intravenous. A lower bioavailability goes with little systemic uptake. In general, clearance refers to the rate of elimination divided by the concentration. By solubility is commonly meant the concentration that dissolves in the medium under given conditions. In general, IC50 refers to the concentration at which inhibition is half-maximal. What is called Kd is the equilibrium constant for the complex coming apart. The low end stands for a tighter complex, the high end for a looser complex.
